# Results collected from several papers.
# Lines come from different studies, so protocols differ.
# Target: Serine/threonine-protein kinase haspin (HASPIN, Homo sapiens, UniProt Q8TF76)
# Sequence (Q8TF76 1-798, as in one of the studies): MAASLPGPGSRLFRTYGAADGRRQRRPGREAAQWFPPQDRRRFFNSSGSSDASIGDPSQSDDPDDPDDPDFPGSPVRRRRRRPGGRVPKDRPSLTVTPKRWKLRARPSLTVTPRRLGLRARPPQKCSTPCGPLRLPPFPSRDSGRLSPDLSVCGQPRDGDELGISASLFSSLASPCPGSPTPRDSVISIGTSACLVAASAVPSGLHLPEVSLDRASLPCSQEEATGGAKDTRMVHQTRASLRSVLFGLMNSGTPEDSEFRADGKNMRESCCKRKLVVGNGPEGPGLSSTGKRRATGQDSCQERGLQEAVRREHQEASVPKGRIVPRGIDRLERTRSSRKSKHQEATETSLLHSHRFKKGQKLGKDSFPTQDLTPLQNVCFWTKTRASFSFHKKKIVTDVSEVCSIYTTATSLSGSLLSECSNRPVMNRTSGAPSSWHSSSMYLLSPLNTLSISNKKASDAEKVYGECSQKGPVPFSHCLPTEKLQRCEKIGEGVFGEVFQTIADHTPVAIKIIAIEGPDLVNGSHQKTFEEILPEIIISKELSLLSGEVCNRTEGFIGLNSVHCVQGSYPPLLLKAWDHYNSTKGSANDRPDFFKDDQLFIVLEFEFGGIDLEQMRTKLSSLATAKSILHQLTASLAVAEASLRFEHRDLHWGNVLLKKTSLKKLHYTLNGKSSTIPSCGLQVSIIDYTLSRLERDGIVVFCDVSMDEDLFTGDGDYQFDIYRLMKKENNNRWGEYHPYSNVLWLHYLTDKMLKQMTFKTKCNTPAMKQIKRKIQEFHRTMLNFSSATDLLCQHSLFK
Structure (SMILES),test,conditions,quantity,value
CC1=C(C#N)C(c2ccc3c(c2)c(NC(=O)c2ccccc2C)nn3C)C(C#N)=C(C)N1,"cell-free assay, competition with immobilised ligand",1 µM,remaining binding,71%
Cn1cncc1C1=CN(c2ncnc3[nH]cnc23)CCS1,"enzyme activity, inhibitor, radiometric",50 nM,inhibition,25.6%
COc1ccc(C(=O)Nc2sc3c(c2C(N)=O)CCCC3)cc1OC,"enzyme activity, inhibitor",0.5 µM,remaining activity,82.8%
COCCOc1nc(-c2ccc(Cl)nc2)nc2c1CN(C(=O)c1ncn3ccccc13)CC2,"cell-free assay, competition with immobilised ligand",0.1 µM,remaining binding,100%
CNC(=O)c1cc(Oc2ccc(NC(=O)Nc3ccc(Cl)c(C(F)(F)F)c3)cc2)ccn1,"enzyme activity, inhibitor",10 µM,inhibition,10%
O=C1NC(=O)c2cc(Nc3ccc(F)cc3)c(Nc3ccc(F)cc3)cc21,cell-free assay,0.5 µM,remaining signal,95.1%
CC(C)(O)[C@H]1CC[C@H](Nc2ccc3ncc(-c4cccc(C(F)(F)F)c4)n3n2)CC1,"enzyme activity, inhibitor",1 µM,remaining activity,15.4%
CCCOc1ccc([C@H]2[C@H](C(=O)O)[C@@H](c3ccc4c(c3)OCO4)CN2CC(=O)Nc2c(CC)cccc2CC)cc1,"cell-free assay, competition with immobilised ligand",1 µM,remaining binding,62%
Cn1cnc(Br)c1C1=CN(c2ncnc3[nH]cnc23)CCS1,"enzyme activity, inhibitor, radiometric",50 nM,inhibition,32.9%
O=c1cc(-c2cccc3c2Sc2ccccc2S3)oc(N2CCOCC2)c1,"enzyme activity, inhibitor",0.5 µM,remaining activity,106%
CCCCN(CCCC)C(=O)CN1C[C@@H](c2cc(OC)c3c(c2)OCO3)[C@H](C(=O)O)[C@H]1CC(C)(C)CCC,"cell-free assay, competition with immobilised ligand",1 µM,remaining binding,100%
COc1cc(-c2cc(-c3ccc(N4CCNCC4)cc3)cnc2C)cc(OC)c1OC,"enzyme activity, inhibitor",0.1 µM,inhibition,3%
Cc1ccc(NC(=O)c2ccc(C)c(C(F)(F)F)c2)cc1C#Cc1nn(C2CCC(O)CC2)c2ncnc(N)c12 (centres unmarked),cell-free assay,10 µM,remaining signal,93%
CN1CCN(C(=O)c2ccc3cc(CCNc4ccnc5ccc(C#N)cc45)ccc3c2)CC1,"cell-free assay, competition with immobilised ligand",2 µM,inhibition,> 35%
O=C(O)c1ccc2c3c1cccc3c(=O)n1c3ccccc3nc21,"enzyme activity, inhibitor",0.5 µM,remaining activity,90.9%
Cc1cc(NC(=O)c2cccc3cc(-c4cccc5[nH]nc(N)c45)ccc23)ccc1F,"enzyme activity, inhibitor",0.1 µM,activity vs control,111%
Cc1ccc(Nc2nccc(N(C)c3ccc4c(C)n(C)nc4c3)n2)cc1S(N)(=O)=O,"enzyme activity, inhibitor",10 µM,inhibition,8%
CC(C)(C)c1nc(-c2cccc(NS(=O)(=O)c3c(F)cccc3F)c2F)c(-c2ccnc(N)n2)s1,"enzyme activity, inhibitor, radiometric",1 µM,remaining activity,147%
Cc1nc(Cc2cccc(C(F)(F)F)c2)sc1-c1ccc(C(N)=O)nc1,"cell-free assay, competition with immobilised ligand",1 µM,remaining binding,100%
Cc1ccc(C(=O)Nc2ccc(CN3CCN(C)CC3)c(C(F)(F)F)c2)cc1C#Cc1cnc2cccnn12,enzyme activity,23.5 nM,remaining activity,86%
Cc1cnc(NC2CCOCC2)nc1-n1cnc(C(=O)NC(CN)c2cc(F)cc(Cl)c2)c1 (centres unmarked),"enzyme activity, inhibitor, radiometric",1 µM,remaining activity,40%
O=C(Nc1cnn(-c2csc(C(=O)NC3COC3)c2)c1)Nc1c(F)cccc1Cl,"enzyme activity, inhibitor",5 µM,remaining activity,111%
Cc1c(C(=O)O)cc(-c2ccc(C3CCNCC3)cc2)c2ccc(-c3ccc(C(F)(F)F)cc3)cc12,"cell-free assay, competition with immobilised ligand",1 µM,remaining binding,100%
COc1cc2nccc(Oc3ccc(NC(=S)NC(=O)c4ccccc4C)cc3)c2cc1OC,"enzyme activity, inhibitor",0.5 µM,remaining activity,95.9%
CNCc1ccccc1-c1csc([C@@H](C)Nc2nc(C)nc3cc(OC)c(OC)cc23)c1,"cell-free assay, competition with immobilised ligand",1 µM,remaining binding,98%
CCCOc1ccc(OC)c(F)c1C(=O)c1ccc(C(=O)N[C@@H]2CNC[C@H]2NC(=O)c2ccc3[nH]ncc3c2)cc1,"enzyme activity, inhibitor",10 µM,remaining activity,22%
